{"data": "Published values from different studies", "VIPR1": "Vasoactive intestinal polypeptide receptor 1 (VIPR1, Homo sapiens, UniProt P32241)", "SULT1B1": "Sulfotransferase 1B1 (SULT1B1, Homo sapiens, UniProt O43704)", "note": "Compare with care: the assays were run in different laboratories."}
{"Compound": "O=[N+]([O-])c1cc[n+]([O-])c2ccccc12", "target": "TcPGFS (Trypanosoma cruzi, UniProt Q8I6L9)", "assay": "enzyme activity, inhibitor", "conditions": "200 µM", "measurement": "remaining activity", "value": "76%"}
{"Compound": "N=C(N)c1ccc2cc(OC(=O)c3ccc(N=C(N)N)cc3)ccc2c1", "target": "Cathepsin S (CTSS, Homo sapiens, UniProt P25774)", "assay": "enzyme activity, inhibitor", "conditions": "10 µM", "measurement": "inhibition", "value": "8%"}
{"Compound": "Nc1ncc(-c2nc(N3CCOCC3)nc(N3CCOCC3)n2)c(C(F)F)n1", "target": "Uncharacterized serine/threonine-protein kinase SBK3 (SBK3, Homo sapiens, UniProt P0C264)", "assay": "binding, competition with immobilised ligand", "conditions": "10 µM", "measurement": "remaining binding", "value": "85%"}
{"Compound": "COc1ncccc1-c1cnn2ccc(N3CCN(C(=O)OC(C)C)CC3)nc12", "target": "Bone morphogenetic protein receptor type-1B (BMPR1B, Homo sapiens, UniProt O00238)", "assay": "binding, competition with immobilised ligand", "conditions": "1 µM", "measurement": "remaining binding", "value": "100%"}
{"Compound": "CCN(CC)CCCC[C@H](NC(=O)[C@H](CC(C)C)NC(=O)[C@H](C)NC(=O)[C@H](Cc1ccccc1)NC(=O)c1ccc(C(C)(C)C)cc1)C(=O)N[C@@H](CO)C(=O)OC", "target": "VIPR1", "assay": "ligand displacement, radioligand", "conditions": "10 µM", "measurement": "remaining binding", "value": "110%"}
{"Compound": "O=C(Nc1cccnn1)N1CCN([C@@H]2CCOc3cc(C(F)(F)F)ccc32)CC1", "target": "VIPR1", "assay": "cell-free assay", "conditions": "20 µM", "measurement": "inhibition", "value": "-11%"}
{"Compound": "O=C(Nc1cccnc1)N1CCC(Cc2cccc(Oc3ccc(C(F)(F)F)cn3)c2)CC1", "target": "Fatty-acid amide hydrolase 1 (Faah, Rattus norvegicus, UniProt P97612)", "assay": "enzyme activity, inhibitor", "measurement": "kinact/KI", "value": "3900 M⁻¹ s⁻¹"}
{"Compound": "COc1cc(Br)cc(Br)c1Oc1cc(Br)cc(Br)c1O", "target": "SULT1B1", "assay": "enzyme activity, substrate", "measurement": "Km", "value": "24.9 µM"}
{"Compound": "CN(C)C(=O)COC(=O)Cc1ccc(OC(=O)c2ccc(NC(=N)N)cc2)cc1", "target": "Dipeptidyl peptidase 3 (DPP3, Homo sapiens, UniProt Q9NY33)", "assay": "enzyme activity, inhibitor", "conditions": "10 µM", "measurement": "inhibition", "value": "8%"}
{"Compound": "Cc1nn(C)cc1-c1nc2c(N3CCN(Cc4ccc(Cl)cc4)CC3)c(Cl)cnc2[nH]1", "target": "Wee1-like protein kinase 2 (WEE2, Homo sapiens, UniProt P0C1S8)", "assay": "binding, competition with immobilised ligand", "conditions": "1 µM", "measurement": "remaining binding", "value": "99%"}
{"Compound": "Oc1c(Br)cc(Br)cc1Oc1ccc(Br)cc1Br", "target": "SULT1B1", "assay": "enzyme activity, substrate", "measurement": "Km", "value": "0.172 µM"}
{"Compound": "CN1CCN(c2cc(-c3ccncc3)c(-c3ccc4ccccc4c3)nn2)CC1", "target": "Prokineticin receptor 1 (PROKR1, Homo sapiens, UniProt Q8TCW9)", "assay": "calcium signal, agonist", "test system": "PK-1", "conditions": "12.5 µM", "measurement": "activation", "value": "-0.3%"}
